Results: ChEMBL document CHEMBL3580554, “Design, synthesis, and anticonvulsant activity of new hybrid compounds derived from 2-(2,5-dioxopyrrolidin-1-yl)propanamides and 2-(2,5-dioxopyrrolidin-1-yl)butanamides” (J Med Chem, 2015)

How the values were obtained:
Mus musculus [1] = experiment: Anticonvulsant activity in Swiss mouse assessed as protection against seizures at 300 mg/kg, ip dosed 0.25 hrs before initiation of maximal electroconvulsions by maximal electroshock test; type: functional
Procedure, shortened: (§1)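 Mice were dosed i.p. at a fixed 300 or 100 mg/kg (6 Hz: 100 mg/kg only). Protection was then scored against MES, sc PTZ or 6 Hz seizures at pretreatment times of 0.25, 0.5, 1 and 2 h. Groups were four mice, scored as number protected / number tested. This also gives the time course and time of peak effect.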

Mus musculus [2] = experiment: Anticonvulsant activity in Swiss mouse assessed as protection against seizures at 300 mg/kg, ip dosed 0.5 hrs before initiation of maximal electroconvulsions by maximal electroshock test; type: functional; procedure, shortened: as §1
Mus musculus [3] = experiment: Anticonvulsant activity in Swiss mouse assessed as protection against seizures at 300 mg/kg, ip dosed 1 hr before initiation of maximal electroconvulsions by maximal electroshock test; type: functional; procedure, shortened: as §1
Mus musculus [4] = experiment: Anticonvulsant activity in Swiss mouse assessed as protection against seizures at 300 mg/kg, ip dosed 2 hrs before initiation of maximal electroconvulsions by maximal electroshock test; type: functional; procedure, shortened: as §1
Mus musculus [5] = experiment: Anticonvulsant activity in Swiss mouse assessed as protection against seizures at 100 mg/kg, ip dosed 0.25 hrs before initiation of maximal electroconvulsions by maximal electroshock test; type: functional; procedure, shortened: as §1
Mus musculus [6] = experiment: Anticonvulsant activity in Swiss mouse assessed as protection against seizures at 100 mg/kg, ip dosed 0.5 hrs before initiation of maximal electroconvulsions by maximal electroshock test; type: functional; procedure, shortened: as §1
Mus musculus [7] = experiment: Anticonvulsant activity in Swiss mouse assessed as protection against seizures at 100 mg/kg, ip dosed 1 hr before initiation of maximal electroconvulsions by maximal electroshock test; type: functional; procedure, shortened: as §1
Mus musculus [8] = experiment: Anticonvulsant activity in Swiss mouse assessed as protection against seizures at 100 mg/kg, ip dosed 2 hrs before initiation of maximal electroconvulsions by maximal electroshock test; type: functional; procedure, shortened: as §1
Mus musculus [9] = experiment: Anticonvulsant activity in Swiss mouse assessed as protection against seizures at 300 mg/kg, ip dosed 0.25 hrs before pentylenetetrazole challenge by subcutaneous pentylenetetrazole seizure test; type: functional; procedure, shortened: as §1
Mus musculus [10] = experiment: Anticonvulsant activity in Swiss mouse assessed as protection against seizures at 300 mg/kg, ip dosed 0.5 hrs before pentylenetetrazole challenge by subcutaneous pentylenetetrazole seizure test; type: functional; procedure, shortened: as §1
Mus musculus [11] = experiment: Anticonvulsant activity in Swiss mouse assessed as protection against seizures at 300 mg/kg, ip dosed 1 hr before pentylenetetrazole challenge by subcutaneous pentylenetetrazole seizure test; type: functional; procedure, shortened: as §1
Mus musculus [12] = experiment: Anticonvulsant activity in Swiss mouse assessed as protection against seizures at 300 mg/kg, ip dosed 2 hrs before pentylenetetrazole challenge by subcutaneous pentylenetetrazole seizure test; type: functional; procedure, shortened: as §1
Mus musculus [13] = experiment: Anticonvulsant activity in Swiss mouse assessed as protection against seizures at 100 mg/kg, ip dosed 0.25 hrs before pentylenetetrazole challenge by subcutaneous pentylenetetrazole seizure test; type: functional; procedure, shortened: as §1
Mus musculus [14] = experiment: Anticonvulsant activity in Swiss mouse assessed as protection against seizures at 100 mg/kg, ip dosed 0.5 hrs before pentylenetetrazole challenge by subcutaneous pentylenetetrazole seizure test; type: functional; procedure, shortened: as §1
Mus musculus [15] = experiment: Anticonvulsant activity in Swiss mouse assessed as protection against seizures at 100 mg/kg, ip dosed 1 hr before pentylenetetrazole challenge by subcutaneous pentylenetetrazole seizure test; type: functional; procedure, shortened: as §1
Mus musculus [16] = experiment: Anticonvulsant activity in Swiss mouse assessed as protection against seizures at 100 mg/kg, ip dosed 2 hrs before pentylenetetrazole challenge by subcutaneous pentylenetetrazole seizure test; type: functional; procedure, shortened: as §1
Mus musculus [17] = experiment: Anticonvulsant activity in Swiss mouse model of 6 Hz psychomotor seizure mode assessed as protection against seizures at 100 mg/kg, ip dosed 0.25 hrs before 6 Hz electrical stimulation by 6 Hz test; type: functional; procedure, shortened: as §1
Mus musculus [18] = experiment: Anticonvulsant activity in Swiss mouse model of 6 Hz psychomotor seizure mode assessed as protection against seizures at 100 mg/kg, ip dosed 0.5 hrs before 6 Hz electrical stimulation by 6 Hz test; type: functional; procedure, shortened: as §1
Mus musculus [19] = experiment: Anticonvulsant activity in Swiss mouse model of 6 Hz psychomotor seizure mode assessed as protection against seizures at 100 mg/kg, ip dosed 1 hr before 6 Hz electrical stimulation by 6 Hz test; type: functional; procedure, shortened: as §1
Mus musculus [20] = experiment: Anticonvulsant activity in Swiss mouse model of 6 Hz psychomotor seizure mode assessed as protection against seizures at 100 mg/kg, ip dosed 2 hrs before 6 Hz electrical stimulation by 6 Hz test; type: functional; procedure, shortened: as §1
Mus musculus [21] = organism: Mus musculus; experiment: Protective index, ratio of neurotoxic TD50 in Swiss mouse by Chimney test to anticonvulsant ED50 in Swiss mouse measured at 0.5 hrs of time to peak effect by maximal electroshock test
Procedure, shortened: (§2)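 Protective index was calculated as TD50 (chimney test, mouse, i.p.) divided by ED50 from the matching MES, sc PTZ or 6 Hz test, both taken at the time of peak effect.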

Mus musculus [22] = experiment: Anticonvulsant activity in ip dosed Swiss mouse assessed as protection against seizures measured at 0.5 hrs of time to peak effect by maximal electroshock test; type: functional
Procedure, shortened: (§3)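 Median effective doses (ED50, mg/kg) were determined i.p. in mice at the time of peak effect in the MES, sc PTZ or 6 Hz tests. Only compounds giving at least 50% protection at 100 mg/kg in that test were taken forward.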

Mus musculus [23] = experiment: Anticonvulsant activity in ip dosed Swiss mouse assessed as protection against seizures measured at 0.5 hrs of time to peak effect by subcutaneous pentylenetetrazole seizure test; type: functional; procedure, shortened: as §3
Mus musculus [24] = experiment: Anticonvulsant activity in ip dosed Swiss mouse assessed as protection against seizures measured at 0.5 hrs of time to peak effect by 6 Hz test by 6 Hz psychomotor seizure test; type: functional; procedure, shortened: as §3
[25] = Toxicity in ip dosed Swiss mouse assessed as induction of motor performance impairment measured within 60 seconds measured at 0.5 hrs of time to peak effect by Chimney test; type: organism-based; settings: in vivo
Procedure, shortened: (§4)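 Neurotoxicity was measured i.p. in mice by the chimney test for motor impairment. It was given as the median neurotoxic dose (TD50, mg/kg) at the time of peak effect.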

Mus musculus [26] = experiment: Protective index, ratio of neurotoxic TD50 in Swiss mouse by Chimney test to anticonvulsant ED50 in Swiss mouse measured at 0.5 hrs of time to peak effect by subcutaneous pentylenetetrazole seizure test; type: functional; procedure, shortened: as §2
Mus musculus [27] = organism: Mus musculus; experiment: Protective index, ratio of neurotoxic TD50 in Swiss mouse by Chimney test to anticonvulsant ED50 in Swiss mouse measured at 0.5 hrs of time to peak effect by 6 Hz test by 6 Hz psychomotor seizure test; type: functional; procedure, shortened: as §2
Mus musculus [28] = experiment: Anticonvulsant activity in ip dosed Swiss mouse assessed as protection against seizures measured at 0.25 hrs of time to peak effect by maximal electroshock test; type: functional; procedure, shortened: as §3
Mus musculus [29] = experiment: Anticonvulsant activity in ip dosed Swiss mouse assessed as protection against seizures measured at 0.25 hrs of time to peak effect by subcutaneous pentylenetetrazole seizure test; type: functional; procedure, shortened: as §3
Mus musculus [30] = experiment: Anticonvulsant activity in ip dosed Swiss mouse assessed as protection against seizures measured at 0.25 hrs of time to peak effect by 6 Hz test by 6 Hz psychomotor seizure test; type: functional; procedure, shortened: as §3
[31] = Toxicity in ip dosed Swiss mouse assessed as induction of motor performance impairment measured within 60 seconds measured at 0.25 hrs of time to peak effect by Chimney test; type: organism-based; settings: in vivo; procedure, shortened: as §4
Mus musculus [32] = experiment: Protective index, ratio of neurotoxic TD50 in Swiss mouse by Chimney test to anticonvulsant ED50 in Swiss mouse measured at 0.25 hrs of time to peak effect by subcutaneous pentylenetetrazole seizure test; type: functional; procedure, shortened: as §2
Mus musculus [33] = organism: Mus musculus; experiment: Protective index, ratio of neurotoxic TD50 in Swiss mouse by Chimney test to anticonvulsant ED50 in Swiss mouse measured at 0.25 hrs of time to peak effect by maximal electroshock test; procedure, shortened: as §2
Mus musculus [34] = organism: Mus musculus; experiment: Protective index, ratio of neurotoxic TD50 in Swiss mouse by Chimney test to anticonvulsant ED50 in Swiss mouse measured at 0.25 hrs of time to peak effect by 6 Hz test by 6 Hz psychomotor seizure test; type: functional; procedure, shortened: as §2

Structure (SMILES)	Activity (Mus musculus [1]) [%]	Activity (Mus musculus [2]) [%]	Activity (Mus musculus [3]) [%]	Activity (Mus musculus [4]) [%]	Activity (Mus musculus [5]) [%]	Activity (Mus musculus [6]) [%]	Activity (Mus musculus [7]) [%]	Activity (Mus musculus [8]) [%]	Activity (Mus musculus [9]) [%]	Activity (Mus musculus [10]) [%]	Activity (Mus musculus [11]) [%]	Activity (Mus musculus [12]) [%]	Activity (Mus musculus [13]) [%]	Activity (Mus musculus [14]) [%]	Activity (Mus musculus [15]) [%]	Activity (Mus musculus [16]) [%]	Activity (Mus musculus [17]) [%]	Activity (Mus musculus [18]) [%]	Activity (Mus musculus [19]) [%]	Activity (Mus musculus [20]) [%]	also measured
CC(C(=O)N1CCN(c2cccc(Cl)c2)CC1)N1C(=O)CCC1=O (racemic)	75	100	75	50	50	75	50	0	75	75	75	75	50	75	50	25	100	100	75	25	Ratio TD50/ED50 (Mus musculus [21]): 1.69; ED50 (Mus musculus [22]): 119 mg/kg; ED50 (Mus musculus [23]): 69.6 mg/kg; ED50 (Mus musculus [24]): 50.4 mg/kg; TD50 at 0.5 h [25]: 202 mg/kg; Ratio TD50/ED50 (Mus musculus [26]): 2.9; Ratio TD50/ED50 (Mus musculus [27]): 4
CCC1(C)CC(=O)NC1=O (centres undefined) [ETHOSUXIMIDE]																					ED50 (Mus musculus [28]): > 500 mg/kg; ED50 (Mus musculus [29]): 148 mg/kg; ED50 (Mus musculus [30]): > 200 mg/kg; TD50 at 0.25 h [31]: 722 mg/kg; Ratio TD50/ED50 (Mus musculus [32]): 4.89
CC(C(=O)N1CCN(c2ccccc2C(F)(F)F)CC1)N1C(=O)CCC1=O (racemic)	100	100	75	75	100	25	25	0	100	100	75	50	100	75	25	0	100	25	0	0	ED50 (Mus musculus [28]): 75.5 mg/kg; ED50 (Mus musculus [29]): 87.1 mg/kg; ED50 (Mus musculus [30]): 74.2 mg/kg; TD50 at 0.25 h [31]: 149 mg/kg; Ratio TD50/ED50 (Mus musculus [33]): 1.97; Ratio TD50/ED50 (Mus musculus [32]): 1.71; Ratio TD50/ED50 (Mus musculus [34]): 2.01
